For two compounds, Ratio and Dose/g results are on record in ChEMBL document CHEMBL1122494, “New selenium-75 labeled radiopharmaceuticals: selenonium analogues of dopamine” (J Med Chem, 1983).

Holding throughout (type): ADME, organism-based
Series [1] deals with Rattus norvegicus. Briefly: Tissue radioactivity ratio in adrenal to Liver 120 min after Intravenous Injection in rats. The following applies: in vivo, 2 h. The procedure, abridged:
(§1)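 Same rat biodistribution: female Sprague-Dawley rats (100-300 g), 5-6 μCi [75Se]selenonium salt in 0.2 mL saline iv by tail vein, five per time point, killed by cardioectomy under chloroform. Ratios are tissue-to-tissue quotients of gamma-counted % injected dose per gram in each organ (adrenal, heart, kidney, liver, blood).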

The test system of series [2] is Rattus norvegicus. In words: Distribution of Se-75 activity in Liver of female Sprague-Dawley Rat 60 min after iv administration of dcompound. The conditions noted are these: in vivo, 1 h. The gist of the method:
(§2)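 Female Sprague-Dawley rats (100-300 g), five per group, got [75Se]selenonium salt in 0.2 mL saline (5-6 μCi) by lateral tail vein. They were killed by cardioectomy under chloroform anesthesia at the stated time. A sample of the large organ was weighed and gamma counted, and counts were converted to % injected dose/g. Values are mean and SEM of five.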

The subject of series [3] is Rattus norvegicus. In words: Tissue radioactivity ratio in adrenal to blood 30 min after Intravenous Injection in rats. The conditions noted are these: other tissue, 0.5 h. The procedure, abridged: as §1
The test system of series [4] is Rattus norvegicus. Briefly: Tissue radioactivity ratio in adrenal to Liver 60 min after Intravenous Injection in rats. The following applies: in vivo, 1 h. The gist of the method: as §1
Series [5] deals with Rattus norvegicus. In words: Distribution of Se-75 activity in Lung of female Sprague-Dawley Rat 5 min after iv administration of compound. The conditions noted are these: in vivo. The gist of the method:
as §2

Series [6] deals with Rattus norvegicus. In words: Tissue radioactivity ratio in Heart to Blood 120 min after Intravenous Injection in rats. The following applies: other tissue, 2 h. The procedure, abridged: as §1
Series [7] concerns Rattus norvegicus. Briefly: Distribution of Se-75 activity in Kidney of female Sprague-Dawley Rat 120 min after iv administration compound. The conditions noted are these: in vivo, 2 h. The gist of the method:
(§3)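 Female Sprague-Dawley rats (100-300 g), five per group, got [75Se]selenonium salt by lateral tail vein: 0.2 mL saline with 5-6 μCi. Groups were killed by cardioectomy under chloroform anesthesia at the set times. The organ was taken intact, rinsed with saline, blotted, weighed and gamma counted. Values are % injected dose/g, mean and SEM of five.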

The test system of series [8] is Rattus norvegicus. In words: Distribution of Se-75 activity in Brain of female Sprague-Dawley Rat 240 min after iv administration compound. The conditions noted are these: in vivo, 4 h.
In series [9] the test system is Rattus norvegicus. Briefly: Distribution of Se-75 activity in Heart of female Sprague-Dawley Rat 120 min after iv administration compound. The following applies: in vivo, 2 h. The procedure, abridged:
as §3

The subject of series [10] is Rattus norvegicus. Briefly: Distribution of Se-75 activity in blood of female Sprague-Dawley Rat 60 min after iv administration of compound. The following applies: in vivo, 1 h. The gist of the method: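 Female Sprague-Dawley rats (100-300 g) got 5-6 μCi of [75Se]selenonium salt in 0.2 mL saline via lateral tail vein. Groups of five were anesthetized with chloroform at set times and killed by cardioectomy. Tissues were rinsed, blotted and weighed, then gamma-counted. Values are % injected dose per gram, mean and SEM of five.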

Series [11] has as its system Rattus norvegicus. Briefly: Tissue radioactivity ratio in adrenal to Kidney 5 min after Intravenous Injection in rats. The conditions noted are these: in vivo. The gist of the method:
as §1

The subject of series [12] is Rattus norvegicus. Briefly: Distribution of Se-75 activity in Adrenal of female Sprague-Dawley Rat 240 min after iv administration compound. The conditions noted are these: in vivo, 4 h. The gist of the method:
as §3

Series [13] relates to Rattus norvegicus. In words: Distribution of Se-75 activity in Kidney of female Sprague-Dawley Rat 240 min after iv administration compound. The conditions noted are these: in vivo, 4 h. The gist of the method: as §3
In series [14] the test system is Rattus norvegicus. Briefly: Distribution of Se-75 activity in Heart of female Sprague-Dawley Rat 240 min after iv administration compound. The following applies: in vivo, 4 h. The gist of the method:
as §3

The test system of series [15] is Rattus norvegicus. In words: Distribution of Se-75 activity in Adrenal of female Sprague-Dawley Rat 120 min after iv administration compound. The conditions noted are these: in vivo, 2 h. The procedure, abridged:
as §3

Series [16] concerns Rattus norvegicus. In words: Distribution of Se-75 activity in blood of female Sprague-Dawley Rat 15 min after iv administration of compound. The conditions noted are these: in vivo, 0.25 h. The gist of the method: (§4)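 Tail-vein injection of 5-6 μCi [75Se]selenonium salt in 0.2 mL saline into female Sprague-Dawley rats (100-300 g), five per group. Rats were killed by cardioectomy under chloroform anesthesia at the time point. Radioactivity was gamma counted and expressed as % injected dose/g, mean and SEM of five.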

Series [17] relates to Rattus norvegicus. In words: Distribution of Se-75 activity in Liver of female Sprague-Dawley Rat 30 min after iv administration of compound. The following applies: in vivo, 0.5 h. The procedure, abridged:
as §2

Series [18] concerns Rattus norvegicus. Briefly: Distribution of Se-75 activity in Brain of female Sprague-Dawley Rat 120 min after iv administration compound. The following applies: in vivo, 2 h.
Series [19] concerns Rattus norvegicus. Briefly: Tissue radioactivity ratio in adrenal to Liver 15 min after Intravenous Injection in rats. The conditions noted are these: in vivo, 0.25 h. The procedure, abridged:
as §1

Series [20] relates to Rattus norvegicus. Briefly: Distribution of Se-75 activity in Lung of female Sprague-Dawley Rat 120 min after iv administration compound. The following applies: in vivo, 2 h. The procedure, abridged:
as §2

The subject of series [21] is Rattus norvegicus. In words: Distribution of Se-75 activity in Lung of female Sprague-Dawley Rat 240 min after iv administration compound. The conditions noted are these: in vivo, 4 h. The gist of the method:
as §2

The subject of series [22] is Rattus norvegicus. Briefly: Distribution of Se-75 activity in blood of female Sprague-Dawley Rat 120 min after iv administration of compound. The following applies: in vivo, 2 h. The procedure, abridged: as §4
For series [23], the system named is Rattus norvegicus. In words: Distribution of Se-75 activity in Brain of female Sprague-Dawley Rat 30 min after iv administration of compound. The following applies: in vivo, 0.5 h.
Series [24] concerns Rattus norvegicus. Briefly: Distribution of Se-75 activity in Liver of female Sprague-Dawley Rat 60 min after iv administration of compound. The following applies: in vivo, 1 h. The procedure, abridged:
as §2

Series [25] deals with Rattus norvegicus. Briefly: Distribution of Se-75 activity in Adrenal of female Sprague-Dawley Rat 120 min after iv administration of compound. The conditions noted are these: in vivo, 2 h. The procedure, abridged:
as §3

In series [26] the test system is Rattus norvegicus. Briefly: Distribution of Se-75 activity in Heart of female Sprague-Dawley Rat 240 min after iv administration of dose 5 uCi/0.2 mL. The conditions noted are these: in vivo, 4 h. The gist of the method: as §3
For series [27], the system named is Rattus norvegicus. Briefly: Distribution of Se-75 activity in Lung of female Sprague-Dawley Rat 240 min after iv administration of compound. The conditions noted are these: in vivo, 4 h. The procedure, abridged:
as §2

Series [28] concerns Rattus norvegicus. Briefly: Distribution of Se-75 activity in Heart of female Sprague-Dawley Rat 120 min after iv administration of compound. The following applies: in vivo, 2 h. The gist of the method:
as §3

Series [29] deals with Rattus norvegicus. Briefly: Distribution of Se-75 activity in Lung of female Sprague-Dawley Rat 120 min after iv administration of compound. The following applies: in vivo, 2 h. The procedure, abridged:
as §2

The test system of series [30] is Rattus norvegicus. In words: Distribution of Se-75 activity in blood of female Sprague-Dawley Rat 120 min after iv administration compound. The conditions noted are these: in vivo, 2 h. The gist of the method:
as §4

The test system of series [31] is Rattus norvegicus. In words: Distribution of Se-75 activity in Brain of female Sprague-Dawley Rat 120 min after iv administration of compound. The following applies: in vivo, 2 h.
Series [32] deals with Rattus norvegicus. Briefly: Distribution of Se-75 activity in Kidney of female Sprague-Dawley Rat 120 min after iv administration of compound. The following applies: in vivo, 2 h. The gist of the method: as §3
The test system of series [33] is Rattus norvegicus. Briefly: Distribution of Se-75 activity in Brain of female Sprague-Dawley Rat 240 min after iv administration of compound. The conditions noted are these: in vivo, 4 h.
The test system of series [34] is Rattus norvegicus. Briefly: Distribution of Se-75 activity in Adrenal of female Sprague-Dawley Rat 240 min after iv administration of compound. The following applies: in vivo, 4 h. The gist of the method:
as §3

Series [35] concerns Rattus norvegicus. Briefly: Distribution of Se-75 activity in Kidney of female Sprague-Dawley Rat 240 min after iv administration of compound. The following applies: in vivo, 4 h. The gist of the method:
as §3

The structures appear in SMILES notation.

On to `COc1ccc(CC[Se+](C)C)cc1OC.[I-]`, for which the Ratio in the series on Rattus norvegicus [1] is on record as 2.55; with Rattus norvegicus [3], 4.27; with Rattus norvegicus [4] it was 1.14; with Rattus norvegicus [6], 2.12; in the series with Rattus norvegicus [11] it was 0.31; in the series on Rattus norvegicus [19], 0.46. For the same compound, the Dose/g is recorded as 0.62% in the series with Rattus norvegicus [2]; 1.44% with Rattus norvegicus [5]; 0.33% in the series on Rattus norvegicus [7]; 0% in the series with Rattus norvegicus [8]; 0.17% in the series on Rattus norvegicus [9]; 0.12% in the series with Rattus norvegicus [10]. Besides, the Dose/g came out at 0.64% in the series with Rattus norvegicus [12]; 0.16% with Rattus norvegicus [13]; 0.06% in the series on Rattus norvegicus [14]; 0.74% with Rattus norvegicus [15]; 0.26% in the series with Rattus norvegicus [16]; 1.75% with Rattus norvegicus [17]. For the same compound, the Dose/g with Rattus norvegicus [18] was found to be 0.01%; with Rattus norvegicus [20], 0.19%; with Rattus norvegicus [21] it was 0.07%; with Rattus norvegicus [22], 0.08%; in the series on Rattus norvegicus [23] it was 0.02%.

With `C[Se+](C)CCc1ccc(O)c(O)c1.[Cl-]`, the Dose/g in the series on Rattus norvegicus [24] was 0.8%; in the series with Rattus norvegicus [25], 0.73%; with Rattus norvegicus [26], 0.16%; in the series with Rattus norvegicus [5], 1.25%; in the series on Rattus norvegicus [10], 0.18%; in the series on Rattus norvegicus [27], 0.09%. Moreover, the Dose/g in the series on Rattus norvegicus [28] turned out to be 0.21%; in the series with Rattus norvegicus [29], 0.2%; in the series with Rattus norvegicus [30], 0.08%; in the series with Rattus norvegicus [31] it was 0%; in the series on Rattus norvegicus [16] it was 0.3%; with Rattus norvegicus [17], 2.73%. For the same compound, the Dose/g in the series with Rattus norvegicus [32] is recorded as 0.29%; in the series with Rattus norvegicus [33], 0%; in the series with Rattus norvegicus [34] it was 0.59%; in the series with Rattus norvegicus [23], 0.01%; in the series with Rattus norvegicus [35] it was 0.18%. Also, the Ratio with Rattus norvegicus [1] amounted to 2.28; in the series with Rattus norvegicus [3], 3.07; in the series on Rattus norvegicus [4], 1.04; in the series on Rattus norvegicus [6], 2.62; with Rattus norvegicus [11], 0.29; with Rattus norvegicus [19], 0.43.
